# Results published in PMC10644204 (Pharmacology Research & Perspectives, 2023).
# “And” between values parts separate entries of the source, which are not always exact repeats. Equal values may be shown once.
# Columns and labels:
# healthy participants = test: Safety assessments; assay type: in vivo, human
# Method in brief: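 Part 2 healthy participants confined from Day −2 of period 1 to Day 9 of period 4. […] AEs monitored throughout, recording duration, severity, causality and outcome, alongside safety ECGs, laboratory tests, physical examination and vital signs.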
# [1] = GSK'254 200 mg QD, healthy participants, previous studies; cited from earlier work
# [2] = tested on: healthy participants and people living with HIV‐1; conditions: short-term administration; cited from earlier work
# [3] = part 2, GSK'254 100 mg (N = 40)
# [4] = part 2, GSK'254 500 mg (N = 40)
compound,measurement,setting,value
C=C(C)[C@@H]1CC[C@]2(NCCN3CCS(=O)(=O)CC3)CC[C@]3(C)[C@H](CC[C@@H]4[C@@]5(C)CC=C(C6=CC[C@@](CF)(C(=O)O)CC6)C(C)(C)[C@@H]5CC[C@]43C)[C@@H]12 [GSK'254],Tolerability,"healthy participants; both GSK'254 doses, short-term administration, all AEs mild in intensity",generally well tolerated
same,AE: Abdominal pain,healthy participants; [3],0 n (%)
same,AE: Acne,healthy participants; [3],2 (5) n (%)
same,AE: Diarrhea,healthy participants; [3],0 n (%)
same,AE: Gastrointestinal disorders,healthy participants; [3],1 (3) n (%)
same,AE: General disorders and administration site conditions,healthy participants; [3],0 n (%)
same,AE: Immune system disorders,healthy participants; [3],0 n (%)
same,AE: Infections and infestations,healthy participants; [3],0 n (%)
same,AE: Maculopapular rash,healthy participants; [3],1 (3) n (%)
same,AE: Medical device site dermatitis,healthy participants; [3],0 n (%)
same,AE: Nausea,healthy participants; [3],0 n (%)
same,AE: Nervous system disorders,healthy participants; [3],0 n (%)
same,AE: Renal and urinary disorders,healthy participants; [3],0 n (%)
same,AE: Reproductive system and breast disorders,healthy participants; [3],0 n (%)
same,"AE: Respiratory, thoracic, and mediastinal disorders",healthy participants; [3],1 (3) n (%)
same,AE: Skin and subcutaneous tissue disorders,healthy participants; [3],3 (8) n (%)
same,AE: Vessel puncture site pain,healthy participants; [3],0 n (%)
same,Any AE,healthy participants; [3],5 (13) n (%)
same,Any drug-related AE,healthy participants; [3],2 n (%) and 2 (5) n (%)
same,Drug-related AE: Abdominal pain,healthy participants; [3],0 n (%)
same,Drug-related AE: Acne,healthy participants; [3],2 (5) n (%)
same,Drug-related AE: Diarrhea,healthy participants; [3],0 n (%)
same,Drug-related AE: Fatigue,healthy participants; [3],0 n (%)
same,Drug-related AE: Gastrointestinal disorders,healthy participants; [3],0 n (%)
same,Drug-related AE: General disorders and administration site conditions,healthy participants; [3],0 n (%)
same,Drug-related AE: Maculopapular rash,healthy participants; [3],0 n (%)
same,Drug-related AE: Nausea,healthy participants; [3],0 n (%)
same,Drug-related AE: Pruritus,healthy participants; [3],1 (3) n (%)
same,Drug-related AE: Renal and urinary disorders,healthy participants; [3],0 n (%)
same,Drug-related AE: Skin and subcutaneous tissue disorders,healthy participants; [3],2 (5) n (%)
same,Drug-related AE: Urinary hesitation,healthy participants; [3],0 n (%)
same,AE: Abdominal pain,healthy participants; [4],1 (3) n (%)
same,AE: Acne,healthy participants; [4],0 n (%)
same,AE: Diarrhea,healthy participants; [4],6 n (%) and 6 (15) n (%)
same,AE: Gastrointestinal disorders,healthy participants; [4],7 (18) n (%)
same,AE: General disorders and administration site conditions,healthy participants; [4],3 (8) n (%)
same,AE: Immune system disorders,healthy participants; [4],0 n (%)
same,AE: Infections and infestations,healthy participants; [4],1 (3) n (%)
same,AE: Maculopapular rash,healthy participants; [4],1 (3) n (%)
same,AE: Medical device site dermatitis,healthy participants; [4],2 (5) n (%)
same,AE: Nausea,healthy participants; [4],2 (5) n (%)
same,AE: Nervous system disorders,healthy participants; [4],1 (3) n (%)
same,AE: Renal and urinary disorders,healthy participants; [4],0 n (%)
same,AE: Reproductive system and breast disorders,healthy participants; [4],0 n (%)
same,"AE: Respiratory, thoracic, and mediastinal disorders",healthy participants; [4],0 n (%)
same,AE: Skin and subcutaneous tissue disorders,healthy participants; [4],2 (5) n (%)
same,AE: Vessel puncture site pain,healthy participants; [4],0 n (%)
same,Any AE,healthy participants; [4],10 (25) n (%)
same,Any drug-related AE,healthy participants; [4],7 n (%) and 7 (18) n (%)
same,Drug-related AE: Abdominal pain,healthy participants; [4],1 (3) n (%)
same,Drug-related AE: Acne,healthy participants; [4],0 n (%)
same,Drug-related AE: Fatigue,healthy participants; [4],0 n (%)
same,Drug-related AE: Gastrointestinal disorders,healthy participants; [4],6 (15) n (%)
same,Drug-related AE: General disorders and administration site conditions,healthy participants; [4],0 n (%)
same,Drug-related AE: Maculopapular rash,healthy participants; [4],1 (3) n (%)
same,Drug-related AE: Nausea,healthy participants; [4],2 (5) n (%)
same,Drug-related AE: Pruritus,healthy participants; [4],0 n (%)
same,Drug-related AE: Renal and urinary disorders,healthy participants; [4],0 n (%)
same,Drug-related AE: Skin and subcutaneous tissue disorders,healthy participants; [4],1 (3) n (%)
same,Drug-related AE: Urinary hesitation,healthy participants; [4],0 n (%)
same,Geometric mean Cmax,[1],1040 to 1780 ng/mL
same,Tolerability,[2],generally well tolerated
